Experimental data pooled from the literature.
Lines come from different studies, so protocols differ.

SMILES	target	assay	system	conditions	endpoint	value
CCN(CC)CCCC[C@H](NC(=O)[C@H](CC(C)C)NC(=O)[C@H](C)NC(=O)[C@H](Cc1ccccc1)NC(=O)c1ccc(C(C)(C)C)cc1)C(=O)N[C@@H](CO)C(=O)OC	Bromodomain-containing protein 2, BD1 (BRD2, Homo sapiens, UniProt P25440)	thermal stability, DSF	–	25 µM	ΔTm	0.19 °C
CC[C@]1(O)C[C@H]2CN(CCc3c([nH]c4ccccc34)[C@@](C(=O)OC)(c3cc4c(cc3OC)N(C=O)[C@H]3[C@@](O)(C(=O)OC)[C@H](OC(C)=O)[C@]5(CC)C=CCN6CC[C@]43[C@@H]65)C2)C1	Organic cation/carnitine transporter 2 (SLC22A5, Homo sapiens, UniProt O76082)	transporter uptake, inhibitor	HEK293	100 µM	remaining activity	33.6%
COc1ncccc1-c1cnn2ccc(N3CCN(C(=O)OC(C)C)CC3)nc12	Serine/threonine-protein kinase 38-like (STK38L, Homo sapiens, UniProt Q9Y2H1)	binding, competition with immobilised ligand	–	1 µM	remaining binding	100%
c1ccc(C(NCCNC(c2ccccc2)c2ccccc2)c2ccccc2)cc1	Collagenase 3 (MMP13, Homo sapiens, UniProt P45452)	enzyme activity, inhibitor	–	10 µM	inhibition	-10%
Cn1c(=O)n(CCC(C)(C)O)c2cc(Nc3nc(N4CCCC(CO)C4)ncc3Cl)ccc21 (stereo not shown)	B-cell lymphoma 6 protein (BCL6, Homo sapiens, UniProt P41182)	protein level, degrader	SU-DHL-4	–	Dmax	~60%
Nc1ncc(-c2nc(N3CCOCC3)nc(N3CCOCC3)n2)c(C(F)F)n1	Calcium/calmodulin-dependent protein kinase type II subunit gamma (CAMK2G, Homo sapiens, UniProt Q13555)	binding, competition with immobilised ligand	–	10 µM	remaining binding	73%
Cc1nn(C)cc1-c1nc2c(N3CCN(Cc4ccc(Cl)cc4)CC3)c(Cl)cnc2[nH]1	Receptor tyrosine-protein kinase erbB-3 (ERBB3, Homo sapiens, UniProt P21860)	binding, competition with immobilised ligand	–	1 µM	remaining binding	95%
CCSC(=O)N1CCCCCC1	Aldehyde dehydrogenase, mitochondrial (ALDH2, Homo sapiens, UniProt P05091)	enzyme activity, inhibitor	–	–	kinact/KI	76 M⁻¹ s⁻¹
CCCCCCCCCCCCCC(=O)O[C@@H]1[C@@H](C)[C@@]2(O)[C@@H](C=C(CO)C[C@]3(O)C(=O)C(C)=C[C@@H]23)[C@@H]2C(C)(C)[C@]12OC(C)=O	Adenosine receptor A2b (Adora2b, Rattus norvegicus, UniProt P29276)	cAMP, agonist	H9c2	–	Emax	19.6%
C#Cc1n[nH]c2c(-c3cn(C(C)c4ccccn4)c(=O)[nH]c3=O)cc(F)cc12 (stereo not shown)	Insulin receptor (INSR, Homo sapiens, UniProt P06213)	enzyme activity, inhibitor	–	1 µM	inhibition	8.5%
